Drawing on ChEMBL document CHEMBL2150875, “1-Aryl-4-nitro-1H-imidazoles, a new promising series for the treatment of human African trypanosomiasis” (Eur J Med Chem, 2011), this text covers IC50 and Activity for 17 molecules.

Converted amounts (≈) assume the structure as drawn.

One data set relates to L6. In words: Cytotoxicity against in rat L6 cells assessed as reduction in cell viability after 70 hrs by alamar blue assay. Particulars: L6, 70 h; call rule not given here. The data set is classed as cell-based. In a few lines: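 L-6 rat skeletal myoblasts seeded at 4×10^4/mL. 37 °C, 5% CO2, 70 h, then resazurin viability read by fluorescence after 2–4 h. IC50 from sigmoidal inhibition curves.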
A general note: Alamar Blue is a resazurin reagent that responds to reducing activity.

Data set [1] deals with Trypanosoma brucei rhodesiense. In words: Antiparasitic activity against Trypanosoma brucei rhodesiense STIB900 bloodstream forms assessed as reduction in cell viability after 70 hrs by alamar blue assay. Format: functional, organism-based.
A short description of data set [2]: Redox potential of the compound assessed as one electron redox potential by pulse radiolysis method. Format: physicochemical.
Data set [3] has as its system Lymphocyte. Put plainly: Genotoxicity in human lymphocytes assessed as micronucleated binucleate cells level at 5 ug/mL incubated for 20 hrs measured post 28 hrs recovery in absence of rat liver S9 fraction (reference value: 0.4%). Format: toxicity, cell-based. In a few lines: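 Cultures were PHA-stimulated pooled female donor whole-blood lymphocytes, grown 48 h at 37 °C before treatment, with cytochalasin-B 6 µg/mL added at treatment. Without S9, exposure was 20 h with 28 h recovery. With rat S9, exposure was 3 h with 45 h recovery. Micronucleated binucleate cells were scored at 1000 per replicate on Giemsa-stained slides.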

For data set [4], the system named is Lymphocyte. In words: Genotoxicity in human lymphocytes assessed as micronucleated binucleate cells level at […] incubated for 20 hrs measured post 28 hrs recovery in absence of rat liver S9 fraction (reference value: 0.3%). The data set is classed as toxicity, cell-based.
Data set [5] relates to Lymphocyte. In words: Genotoxicity in human lymphocytes assessed as micronucleated binucleate cells level at 0.03 ug/mL incubated for 24 hrs measured under no recovery condition in absence of rat liver S9 fraction (reference value: 0.50%). Format: toxicity, cell-based.
[6] abbreviates: Trypanosoma brucei, STIB900, 70 h, read-out: IC50.

With `CSc1ccc(OCc2ncc([N+](=O)[O-])n2C)cc1` [FEXINIDAZOLE], the IC50 in the data set on L6 is above 90 mg/L; in data set [1] (setting [6]) it was 2.57 µM. The Activity in data set [2] is -511 mV.
Regarding `O=[N+]([O-])c1cc[n+]([O-])c2ccccc12` [4-NITROQUINOLINE-1-OXIDE], the results for the Activity in the data set with Lymphocyte [3] and in the data set with Lymphocyte [4] were 3.5% and 4.8%, respectively.
On to `O=[N+]([O-])c1cn(-c2ccccc2Br)cn1`, for which the half-inhibitory concentration (IC50) result in data set [1] is “Not Active”.
Consider `O=[N+]([O-])c1cn(-c2ccc(Cl)cc2Cl)cn1`, for which, in data set [1], the half-inhibitory concentration (IC50) result is “Not Active”.
Consider `COc1ccc(-n2cnc([N+](=O)[O-])c2)cc1OC`, for which the IC50 result in data set [1] is reported as “Not Active”.
In the case of `O=[N+]([O-])c1cn(-c2ccc3c(c2)OCO3)cn1`, the half-inhibitory concentration (IC50) with L6 is above 90 mg/L; in data set [1] (setting [6]), 0.94 µM.
For the molecule `COc1ccc(-n2cnc([N+](=O)[O-])c2)c(OC)c1`, in data set [1], the IC50 entry is “Not Active”.
On to `Cc1ccc(-n2cnc([N+](=O)[O-])c2)c(C)c1`, for which the 50% inhibitory concentration (IC50) result in data set [1] is recorded as “Not Active”.
Same read-out and setting: the entry for `O=[N+]([O-])c1cn(-c2cc(Cl)ccc2Cl)cn1` is “Not Active”.
For `CC[C@]1(O)C[C@@H]2CN(CCc3c([nH]c4ccccc34)[C@@](C(=O)OC)(c3cc4c(cc3OC)N(C)[C@H]3[C@@](O)(C(=O)OC)[C@H](OC(C)=O)[C@]5(CC)C=CCN6CC[C@]43[C@@H]65)C2)C1` [VINBLASTINE], the Activity in the data set on Lymphocyte [5] was 6.06%.
On to `O=[N+]([O-])c1cn(-c2ccc(F)cc2F)cn1`, for which, in data set [1], the IC50 entry is listed as “Not Active”.
Turning to `O=[N+]([O-])c1cn(-c2ccccc2Cl)cn1`, in data set [1], the half-maximal inhibitory concentration (IC50) result is “Not Active”.
The same measure, in the same setting: the entry for `O=[N+]([O-])c1cn(-c2c(F)cccc2F)cn1` is “Not Active”.
Regarding `NCCCC(N)(C(=O)O)C(F)F` (configuration not stated) [EFLORNITHINE], the half-inhibitory concentration (IC50) in the data set with L6 amounted to 12 mg/L (≈ 65.9 µM); in data set [1] (setting [6]), 3.8 µM.
In the case of `Nc1nc(N)nc(Nc2ccc([As]3SCC(CO)S3)cc2)n1` (configuration not stated) [MELARSOPROL], the half-maximal inhibitory concentration (IC50) in the data set with L6 came to 1.3 mg/L.
Take `Cc1ncc([N+](=O)[O-])n1CCO` [METRONIDAZOLE]: in data set [2], the Activity is reported as -516 mV.
As to `Cc1ccc(-n2cnc([N+](=O)[O-])c2)c(Br)c1`, in data set [1], the IC50 result is recorded as “Not Active”.

Usually IC50 stands for the midpoint of a concentration-inhibition curve.
